In PMC3889518 (European Journal of Clinical Pharmacology, 2013):
“Also recorded” adds a separate entry of the source.

Columns and labels:
[1] = Safety and tolerability in healthy subjects; assay type: in vivo, human
CYP2C8 [2] = conditions: cited from earlier work
CYP3A4 [3] = conditions: co-administration with ketoconazole, strong inhibitor of CYP3A4; cited from earlier work
OATP1B1 = conditions: co-administration of cyclosporin, inhibitor of OATP1B1; cited from earlier work
[4] = high first-pass effect; cited from earlier work
CYP3A4 [5] = target: CYP3A4 (Homo sapiens, UniProt P08684); assay type: in vivo; conditions: repeat dosing of vercirnon 500 mg BID, midazolam probe, healthy subjects
Chain of CYP3A4 (Homo sapiens, UniProt P08684) (P08684 whole entry): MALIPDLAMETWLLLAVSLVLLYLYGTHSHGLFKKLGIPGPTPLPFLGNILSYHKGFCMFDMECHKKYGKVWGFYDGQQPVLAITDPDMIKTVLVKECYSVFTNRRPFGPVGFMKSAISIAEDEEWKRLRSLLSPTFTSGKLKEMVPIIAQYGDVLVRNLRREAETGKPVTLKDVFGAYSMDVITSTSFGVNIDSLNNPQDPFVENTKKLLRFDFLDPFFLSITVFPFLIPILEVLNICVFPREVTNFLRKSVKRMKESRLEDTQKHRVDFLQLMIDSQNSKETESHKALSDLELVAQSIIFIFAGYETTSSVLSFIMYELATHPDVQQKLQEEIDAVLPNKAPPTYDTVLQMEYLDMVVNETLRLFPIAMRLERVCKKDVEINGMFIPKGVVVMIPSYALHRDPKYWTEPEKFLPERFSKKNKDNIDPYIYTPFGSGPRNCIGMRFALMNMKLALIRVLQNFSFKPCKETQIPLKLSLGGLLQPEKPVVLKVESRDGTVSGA

CYP2C8 [6] = target: T1, CYP2C8 (Homo sapiens, UniProt P10632); assay type: in vivo; conditions: repeat dosing of vercirnon 500 mg BID, pioglitazone probe, healthy subjects
T1 sequence (P10632 1-490): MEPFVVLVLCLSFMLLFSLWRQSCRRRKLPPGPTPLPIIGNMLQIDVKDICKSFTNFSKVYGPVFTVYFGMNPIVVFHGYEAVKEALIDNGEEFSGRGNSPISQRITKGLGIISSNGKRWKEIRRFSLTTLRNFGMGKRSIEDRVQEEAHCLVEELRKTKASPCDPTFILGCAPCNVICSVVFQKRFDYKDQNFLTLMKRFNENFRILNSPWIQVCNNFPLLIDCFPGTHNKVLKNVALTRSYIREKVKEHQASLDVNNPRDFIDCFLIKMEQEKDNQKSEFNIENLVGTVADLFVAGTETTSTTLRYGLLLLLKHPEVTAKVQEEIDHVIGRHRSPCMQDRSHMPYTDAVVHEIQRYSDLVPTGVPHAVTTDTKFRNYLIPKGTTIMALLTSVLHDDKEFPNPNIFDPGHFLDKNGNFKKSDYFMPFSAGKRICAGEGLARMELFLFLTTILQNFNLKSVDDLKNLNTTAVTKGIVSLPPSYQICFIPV

CYP2C19 = CYP2C19 (Homo sapiens, UniProt P33261); assay type: in vivo; conditions: repeat dosing of vercirnon 500 mg BID, omeprazole probe, healthy subjects
Chain of CYP2C19 (P33261 whole entry): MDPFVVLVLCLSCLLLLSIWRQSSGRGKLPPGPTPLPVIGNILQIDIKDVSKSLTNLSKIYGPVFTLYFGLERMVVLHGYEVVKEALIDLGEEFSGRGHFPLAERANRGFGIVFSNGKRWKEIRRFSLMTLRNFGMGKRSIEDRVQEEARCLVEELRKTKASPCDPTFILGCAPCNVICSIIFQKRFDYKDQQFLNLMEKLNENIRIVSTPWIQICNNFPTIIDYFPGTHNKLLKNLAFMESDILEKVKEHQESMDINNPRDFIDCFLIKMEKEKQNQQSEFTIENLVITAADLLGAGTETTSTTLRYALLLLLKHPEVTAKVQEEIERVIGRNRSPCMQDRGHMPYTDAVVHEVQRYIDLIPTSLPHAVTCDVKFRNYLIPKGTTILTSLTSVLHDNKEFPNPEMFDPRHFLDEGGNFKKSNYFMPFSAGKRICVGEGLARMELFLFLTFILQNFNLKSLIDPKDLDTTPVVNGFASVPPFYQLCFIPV

BCRP and OATP1B1 = assay type: in vivo, human; conditions: repeat dosing of vercirnon 500 mg BID, rosuvastatin probe, healthy subjects
How it was run: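 Open-label, single-sequence study in 24 healthy adults aged 18–55. Rosuvastatin 10 mg oral tablet was given alone on day 4 and again on day 14 with vercirnon 500 mg BID after meals (days 5–14). Dosing was 30 min after breakfast with 240 mL water. Serial plasma samples were taken over 48 h. Non-compartmental AUC0–∞ was loge-transformed and analysed in a mixed-effects model (treatment fixed, subject random), giving a geometric LS mean ratio with 90% CI.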

[7] = assay type: in vivo, human; conditions: day 10 compared with day 5, vercirnon 500 mg BID
How it was run: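 Vercirnon 500 mg BID, taken after meals, starting study day 5. Six volunteers had serial plasma sampling over 24 h on days 5 and 10 for vercirnon and two metabolites. Non-compartmental AUC0–τ, Cmax and tmax were determined. Accumulation ratio for AUC0–τ and Cmax compared day 10 with day 5. Metabolite:parent AUC0–τ ratios were molar. Steady state was tested on day 6–11 troughs from all 24 subjects by the 90% CI of the regression slope.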

[8] = oral administration 250 to 1,000 mg; cited from earlier work
[9] = ref ChemoCentryx, data on file; cited from earlier work
[10] = system: human p-glycoprotein transporter protein; conditions: ref ChemoCentryx, data on file; cited from earlier work
[11] = ref ChemoCentryx, data on file; cited from earlier work; remark: listed apart in the source
[12] = multiple oxidative and reductive pathways, including CYP3A4, CYP2C19 and CYP2B6; ref ChemoCentryx, data on file; cited from earlier work
[13] = read-out: maximum observed concentration [Cmax] range; likely therapeutic plasma concentrations; ref ChemoCentryx, data on file; cited from earlier work
[14] = system: breast cancer resistant protein (BCRP); conditions: ref ChemoCentryx and GlaxoSmithKline, data on file; cited from earlier work
OAT1B1 = conditions: ref ChemoCentryx and GlaxoSmithKline, data on file; cited from earlier work
OAT1 = conditions: ref ChemoCentryx and GlaxoSmithKline, data on file; cited from earlier work
OAT3 = conditions: ref ChemoCentryx and GlaxoSmithKline, data on file; cited from earlier work
CYP2C8 [15] = conditions: strong inhibitor of CYP2C8; cited from earlier work

## Cc1ncc2n1-c1ccc(Cl)cc1C(c1ccccc1F)=NC2 [Midazolam, reference compound]
[1]; of 24 subjects, on 19 occasions, midazolam alone or midazolam + vercirnon
  Somnolence, number of subjects reporting: 13 subjects

## CCc1ccc(CCOc2ccc(CC3SC(=O)NC3=O)cc2)nc1 (stereo not drawn) [Pioglitazone]
CYP2C8 [2]; co-administration with gemfibrozil
  Increase of pioglitazone AUC: 3.4 fold
CYP2C8 [2]; co-administration with rifampin, inducer of CYP2C8
  Decrease of exposure (AUC) of pioglitazone: 54%
CYP3A4 [3]
  Increase of pioglitazone: 34%

## CC(C)c1nc(N(C)S(C)(=O)=O)nc(-c2ccc(F)cc2)c1/C=C/[C@@H](O)C[C@@H](O)CC(=O)O [Rosuvastatin]
OATP1B1
  Increase of rosuvastatin AUC: 7 fold
[4]
  bioavailability: ~20%

## CC(C)(C)c1ccc(S(=O)(=O)Nc2ccc(Cl)cc2C(=O)c2cc[n+]([O-])cc2)cc1 [Vercirnon]
CYP3A4 [5]
  Effect on CYP3A4 enzyme activity: no clinically significant effect
CYP2C8 [6]
  Effect on CYP2C8 enzyme activity: no clinically significant effect
CYP2C19
  Effect on CYP2C19 enzyme activity: no clinically significant effect
BCRP and OATP1B1
  Effect on BCRP or OATP1B1 transporter activity: no clinically significant effect
[7]
  Average accumulation in terms of AUC0–τ: 14%
  Average accumulation in terms of Cmax: 3%
[1]; 24 healthy subjects, all treatments over 14 days, vercirnon 500 mg BID
  Tolerability: well tolerated
[8]
  time to maximum concentration (tmax): 3 to 4 h
[9]
  protein bound: > 90%
[10]
  Substrate for human p-glycoprotein transporter protein or other transport proteins: unlikely to be a substrate
[11]
  Permeability: passively permeable
[12]
  Metabolism: extensively metabolised
[13]
  Cmax: 3 to 5 µM
[14]
  Inhibition of BCRP in vitro: can inhibit
OAT1B1
  Inhibition of OAT1B1 in vitro: has the potential to inhibit; also recorded: can inhibit
OAT1
  Inhibition of OAT1 in vitro: can inhibit
OAT3
  Inhibition of OAT3 in vitro: can inhibit

## Cc1ccc(C)c(OCCCC(C)(C)C(=O)O)c1 [gemfibrozil]
CYP2C8 [15]
  Ki: 69 to 75 µM
